Assay results published in ChEMBL document CHEMBL1926538, “3,5-Disubstituted-thiazolidine-2,4-dione analogs as anticancer agents: design, synthesis and biological characterization” (Eur J Med Chem, 2012).
Calls of active or inactive are those of the source. No cut-off for these calls is given here.

Experiments:
[1] = target: MAP/microtubule affinity-regulating kinase 3 (Homo sapiens) (UniProt P27448); assay: Inhibition of c-TAK1 at 10 uM
[2] = target: Serine/threonine-protein kinase Sgk1 (Homo sapiens) (UniProt O00141); assay: Inhibition of SGK1 at 10 uM
U-937 [3] = assay: Cell cycle arrest in human U937 cells assessed as sub-diploid apoptotic fraction at 15 uM after 24 hrs by propidium iodide staining-based flow cytometric analysis; assay type: functional
Summary of the method: (§1)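 Cells cultured in RPMI 1640 with 10% FBS and treated 24 h at the indicated concentrations. Stained with propidium iodide for 4 h at 4 °C in the dark. Flow cytometry gave the percentage of cells in G₀/G₁, S, G₂/M and sub-G₁ phases.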

[4] = target: Calcium/calmodulin-dependent protein kinase type IV (Homo sapiens) (UniProt Q16566); assay: Inhibition of CAMK4 at 10 uM
[5] = target: Tyrosine-protein kinase ABL1 (Homo sapiens) (UniProt P00519); assay: Inhibition of ABL at 10 uM
Tyrosine-protein kinase ABL1 (Homo sapiens), sequence (P00519 whole entry): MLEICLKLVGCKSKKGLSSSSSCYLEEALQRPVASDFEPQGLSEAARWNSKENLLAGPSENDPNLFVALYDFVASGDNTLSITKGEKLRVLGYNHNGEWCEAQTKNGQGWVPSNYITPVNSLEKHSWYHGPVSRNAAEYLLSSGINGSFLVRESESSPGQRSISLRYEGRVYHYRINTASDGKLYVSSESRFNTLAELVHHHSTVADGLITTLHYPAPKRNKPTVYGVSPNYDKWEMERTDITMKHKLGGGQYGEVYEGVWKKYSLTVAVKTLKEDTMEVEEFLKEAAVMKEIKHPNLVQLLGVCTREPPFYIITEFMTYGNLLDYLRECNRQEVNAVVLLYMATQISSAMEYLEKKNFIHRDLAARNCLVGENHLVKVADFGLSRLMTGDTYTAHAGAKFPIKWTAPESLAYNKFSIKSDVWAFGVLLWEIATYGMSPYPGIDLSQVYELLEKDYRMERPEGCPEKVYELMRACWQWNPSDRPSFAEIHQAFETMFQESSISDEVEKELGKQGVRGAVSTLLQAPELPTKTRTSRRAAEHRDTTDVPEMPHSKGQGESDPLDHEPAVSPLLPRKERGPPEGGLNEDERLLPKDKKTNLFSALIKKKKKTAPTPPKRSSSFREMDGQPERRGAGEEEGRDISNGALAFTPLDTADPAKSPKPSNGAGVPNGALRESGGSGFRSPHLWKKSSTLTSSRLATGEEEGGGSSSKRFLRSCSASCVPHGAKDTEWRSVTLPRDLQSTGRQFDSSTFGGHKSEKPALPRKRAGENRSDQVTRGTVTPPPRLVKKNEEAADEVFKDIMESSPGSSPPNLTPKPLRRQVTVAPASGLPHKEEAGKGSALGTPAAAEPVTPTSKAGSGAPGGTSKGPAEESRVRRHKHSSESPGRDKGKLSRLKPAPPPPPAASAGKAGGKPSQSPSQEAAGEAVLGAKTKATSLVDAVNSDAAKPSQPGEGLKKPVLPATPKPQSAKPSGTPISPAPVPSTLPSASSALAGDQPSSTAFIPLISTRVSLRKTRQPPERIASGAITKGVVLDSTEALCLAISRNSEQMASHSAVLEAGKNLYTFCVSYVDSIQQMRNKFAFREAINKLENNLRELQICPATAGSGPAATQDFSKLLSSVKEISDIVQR

U-937 [6] = assay: Induction of apoptosis in human U937 cells assessed as late apoptotic cells at 3 uM after 3 hrs by annexinV-propidium iodide staining-based flow cytometric analysis (reference value: 8.6%); assay type: functional
[7] = target: Cyclin-dependent kinase 2 (Homo sapiens) (UniProt P24941); assay: Inhibition of CDK2 at 10 uM
DU-145 [8] = assay: Induction of apoptosis in human DU145 cells assessed as late apoptotic cells at 20 uM after 24 hrs by annexinV-propidium iodide staining-based flow cytometric analysis (reference value: 5.1%); assay type: functional
U-937 [9] = assay: Induction of apoptosis in human U937 cells assessed as necrotic cells at 3 uM after 3 hrs by annexinV-propidium iodide staining-based flow cytometric analysis (reference value: 2.3%); assay type: functional
[10] = target: Hepatocyte growth factor receptor (Homo sapiens) (UniProt P08581); assay: Inhibition of MET at 10 uM
DU-145 [11] = assay: Induction of apoptosis in human DU145 cells assessed as necrotic cells at 20 uM after 24 hrs by annexinV-propidium iodide staining-based flow cytometric analysis (reference value: 2.1%); assay type: functional
[12] = target: Interleukin-1 receptor-associated kinase 4 (Homo sapiens) (UniProt Q9NWZ3); assay: Inhibition of IRAK4 at 10 uM
Interleukin-1 receptor-associated kinase 4 (Homo sapiens), sequence (Q9NWZ3 whole entry): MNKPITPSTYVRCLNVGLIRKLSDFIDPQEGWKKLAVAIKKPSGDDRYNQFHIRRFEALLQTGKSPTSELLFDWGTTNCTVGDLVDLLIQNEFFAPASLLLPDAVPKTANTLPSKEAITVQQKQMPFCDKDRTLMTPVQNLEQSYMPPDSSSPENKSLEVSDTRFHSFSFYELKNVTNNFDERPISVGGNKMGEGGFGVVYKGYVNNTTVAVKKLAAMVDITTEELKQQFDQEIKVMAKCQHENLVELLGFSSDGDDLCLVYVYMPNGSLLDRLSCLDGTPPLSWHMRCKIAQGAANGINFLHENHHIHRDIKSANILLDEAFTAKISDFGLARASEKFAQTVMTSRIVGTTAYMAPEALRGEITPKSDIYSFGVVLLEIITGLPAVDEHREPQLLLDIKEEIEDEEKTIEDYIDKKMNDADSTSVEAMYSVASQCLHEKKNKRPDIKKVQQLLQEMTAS

[13] = target: Ribosomal protein S6 kinase alpha-1 (Homo sapiens) (UniProt Q15418); assay: Inhibition of RSK1 at 10 uM
[14] = target: Protein kinase C zeta type (Homo sapiens) (UniProt Q05513); assay: Inhibition of PKCzeta at 10 uM
Protein kinase C zeta type (Homo sapiens), sequence (Q05513 whole entry): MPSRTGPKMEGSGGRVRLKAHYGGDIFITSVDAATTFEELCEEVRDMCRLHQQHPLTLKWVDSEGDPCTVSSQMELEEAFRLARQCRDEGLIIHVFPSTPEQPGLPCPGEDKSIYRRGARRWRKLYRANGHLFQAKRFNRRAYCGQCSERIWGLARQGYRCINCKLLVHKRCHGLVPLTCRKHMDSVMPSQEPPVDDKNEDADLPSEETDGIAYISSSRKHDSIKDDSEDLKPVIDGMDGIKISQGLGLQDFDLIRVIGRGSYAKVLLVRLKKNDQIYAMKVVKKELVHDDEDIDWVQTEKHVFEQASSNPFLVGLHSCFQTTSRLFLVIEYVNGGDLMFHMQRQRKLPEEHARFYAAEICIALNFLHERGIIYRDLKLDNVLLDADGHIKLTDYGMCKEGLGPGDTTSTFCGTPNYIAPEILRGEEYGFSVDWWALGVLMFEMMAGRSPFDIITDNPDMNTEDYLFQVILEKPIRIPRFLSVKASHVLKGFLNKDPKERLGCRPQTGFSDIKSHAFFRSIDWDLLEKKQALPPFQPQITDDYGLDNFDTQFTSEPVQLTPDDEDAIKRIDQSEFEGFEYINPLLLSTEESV

[15] = target: RAF proto-oncogene serine/threonine-protein kinase (Homo sapiens) (UniProt P04049); assay: Inhibition of Raf-mediated ERK phosphorylation in human DU145 cells at 10 to 20 uM after 24 hrs by Western blot analysis; assay type: cell-based; conditions: DU-145
RAF proto-oncogene serine/threonine-protein kinase (Homo sapiens), sequence (P04049 whole entry): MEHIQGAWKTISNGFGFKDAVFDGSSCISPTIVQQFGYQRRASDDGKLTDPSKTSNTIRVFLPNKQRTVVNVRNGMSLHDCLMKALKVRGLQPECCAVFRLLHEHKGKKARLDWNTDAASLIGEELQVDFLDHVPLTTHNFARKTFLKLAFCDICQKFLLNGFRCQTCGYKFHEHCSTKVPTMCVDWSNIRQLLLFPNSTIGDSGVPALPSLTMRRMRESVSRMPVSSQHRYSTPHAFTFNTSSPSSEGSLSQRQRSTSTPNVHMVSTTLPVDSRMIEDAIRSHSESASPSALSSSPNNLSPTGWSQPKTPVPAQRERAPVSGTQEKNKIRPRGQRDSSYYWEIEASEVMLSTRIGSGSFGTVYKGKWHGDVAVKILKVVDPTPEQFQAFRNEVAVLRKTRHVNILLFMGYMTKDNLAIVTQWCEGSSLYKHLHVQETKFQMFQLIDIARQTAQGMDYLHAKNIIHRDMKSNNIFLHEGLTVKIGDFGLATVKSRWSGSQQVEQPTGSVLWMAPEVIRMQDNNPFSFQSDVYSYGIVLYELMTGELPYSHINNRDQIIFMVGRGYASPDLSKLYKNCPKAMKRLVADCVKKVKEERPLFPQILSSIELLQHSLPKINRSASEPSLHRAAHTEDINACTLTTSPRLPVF
Summary of the method: (§2)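 Cells in RPMI 1640 with 10% heat-inactivated FBS, 37 °C, 5% CO2; treated in growing medium (DU145 24 h; U937 1 h at 5 × 10⁵/mL). Lysed by sonication in SDS sample buffer with protease inhibitors plus 1 mM orthovanadate and pyrophosphate, boiled 5 min. Blots blocked in 5% milk, primary antibodies 1:1000 overnight at 4 °C, HRP secondary 1:2000, chemiluminescence; α-tubulin loading control.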

U-937 [16] = assay: Induction of apoptosis in human U937 cells assessed as early apoptotic cells at 10 uM after 6 hrs by annexinV-propidium iodide staining-based flow cytometric analysis (reference value: 4.6%); assay type: functional
[17] = target: c-Jun N-terminal kinase, JNK (Homo sapiens) (UniProt P45983+P53779+P45984); assay: Inhibition JNK phosphorylation in human U937 cells at 1 to 10 uM after 1 hr by Western blot analysis; assay type: cell-based; conditions: U-937
Summary of the method: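 U937 cells at 5 × 10^5/mL were exposed to compound for 1 h, then sonicated in SDS/DTT sample buffer with protease inhibitors plus 1 mM orthovanadate and pyrophosphate, and boiled 5 min. Blots were blocked in 5% milk, probed with primary antibody overnight at 4 °C and 1:2000 HRP secondary, and read by chemiluminescence. α-Tubulin reprobe served as loading control. Blots shown represent one of three experiments.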

[18] = Growth inhibition of human NCI60 cells; assay type: functional
[19] = target: MAP kinase p38 (Homo sapiens) (UniProt O15264+Q15759+Q16539+P53778); assay: Inhibition p38 phosphorylation in human U937 cells at 1 to 10 uM after 1 hr by Western blot analysis; assay type: cell-based; conditions: U-937
Summary of the method: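 p38 blot in U937: cells at 5 × 10⁵/mL in RPMI 1640 plus 10% FBS, exposed 1 h, sonicated in SDS sample buffer containing phosphatase inhibitors, boiled; immunoblot with primary antibody overnight at 4 °C, HRP secondary, chemiluminescent detection.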

[20] = target: Dual specificity tyrosine-phosphorylation-regulated kinase 1A (Homo sapiens) (UniProt Q13627); assay: Inhibition of DYRK1a at 10 uM
U-937 [21] = assay: Induction of apoptosis in human U937 cells assessed as early apoptotic cells at 3 uM after 6 hrs by annexinV-propidium iodide staining-based flow cytometric analysis (reference value: 4.6%); assay type: functional
[22] = target: Dual specificity mitogen-activated protein kinase kinase 2 (Homo sapiens) (UniProt P36507); assay: Inhibition of MEK2 at 10 uM
[23] = target: RAF proto-oncogene serine/threonine-protein kinase (Homo sapiens) (UniProt P04049); assay: Inhibition of raf-mediated MEK phosphorylation in human U937 cells at 3 uM after 1 hr by Western blot analysis; assay type: cell-based; conditions: U-937; summary of the method: as §2
U-937 [24] = assay: Cell cycle arrest in human U937 cells assessed as accumulation at S-phase at 10 uM after 24 hrs by propidium iodide staining-based flow cytometric analysis; assay type: functional; summary of the method: as §1
U-937 [25] = assay: Induction of apoptosis in human U937 cells assessed as early apoptotic cells at 10 uM after 3 hrs by annexinV-propidium iodide staining-based flow cytometric analysis (reference value: 2.8%); assay type: functional
[26] = target: Protein kinase C beta type (Homo sapiens) (UniProt P05771); assay: Inhibition of PKCbeta2 at 10 uM
[27] = target: Insulin-like growth factor 1 receptor (Homo sapiens) (UniProt P08069); assay: Inhibition of IGF1R at 10 uM
Insulin-like growth factor 1 receptor (Homo sapiens), sequence (P08069 31-736 limits assumed): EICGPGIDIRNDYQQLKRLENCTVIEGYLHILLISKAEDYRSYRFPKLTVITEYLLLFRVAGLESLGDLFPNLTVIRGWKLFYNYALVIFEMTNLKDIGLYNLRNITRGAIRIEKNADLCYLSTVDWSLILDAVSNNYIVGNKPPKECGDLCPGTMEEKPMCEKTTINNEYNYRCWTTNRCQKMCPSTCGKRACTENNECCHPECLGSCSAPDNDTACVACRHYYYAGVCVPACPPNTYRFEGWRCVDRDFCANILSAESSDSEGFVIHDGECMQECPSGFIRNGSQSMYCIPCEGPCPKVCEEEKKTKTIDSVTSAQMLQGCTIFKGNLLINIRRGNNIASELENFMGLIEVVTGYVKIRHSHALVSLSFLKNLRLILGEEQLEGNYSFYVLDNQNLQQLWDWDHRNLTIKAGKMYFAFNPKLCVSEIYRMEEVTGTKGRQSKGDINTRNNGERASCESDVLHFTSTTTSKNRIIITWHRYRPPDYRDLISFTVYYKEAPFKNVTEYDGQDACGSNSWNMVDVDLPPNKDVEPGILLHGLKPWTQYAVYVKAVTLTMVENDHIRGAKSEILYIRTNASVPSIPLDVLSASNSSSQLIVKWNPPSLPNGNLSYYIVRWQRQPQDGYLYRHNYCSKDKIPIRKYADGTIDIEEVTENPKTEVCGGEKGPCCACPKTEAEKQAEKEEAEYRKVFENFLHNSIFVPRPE
Insulin-like growth factor 1 receptor (Homo sapiens), sequence (P08069 741-1367 limits assumed): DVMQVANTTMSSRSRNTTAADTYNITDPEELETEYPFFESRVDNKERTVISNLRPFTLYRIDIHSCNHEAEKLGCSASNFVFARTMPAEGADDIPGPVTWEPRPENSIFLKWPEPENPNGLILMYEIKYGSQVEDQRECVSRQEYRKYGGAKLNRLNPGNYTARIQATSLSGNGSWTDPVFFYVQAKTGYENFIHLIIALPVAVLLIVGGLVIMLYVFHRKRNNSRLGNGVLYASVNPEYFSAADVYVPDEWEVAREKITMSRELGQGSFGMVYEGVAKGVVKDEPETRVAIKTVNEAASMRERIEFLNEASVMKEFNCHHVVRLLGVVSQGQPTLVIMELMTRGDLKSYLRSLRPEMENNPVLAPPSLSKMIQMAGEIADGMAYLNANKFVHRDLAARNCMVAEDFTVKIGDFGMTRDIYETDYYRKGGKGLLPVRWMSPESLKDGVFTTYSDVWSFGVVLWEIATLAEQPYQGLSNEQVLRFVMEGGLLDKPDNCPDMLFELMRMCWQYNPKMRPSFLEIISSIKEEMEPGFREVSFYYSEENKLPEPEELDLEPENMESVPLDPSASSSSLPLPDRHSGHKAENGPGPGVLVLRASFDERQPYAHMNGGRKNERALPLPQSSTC

[28] = target: Calcium/calmodulin-dependent protein kinase type II subunit beta (Homo sapiens) (UniProt Q13554); assay: Inhibition of CAMK2 at 10 uM
Calcium/calmodulin-dependent protein kinase type II subunit beta (Homo sapiens), sequence (Q13554 whole entry): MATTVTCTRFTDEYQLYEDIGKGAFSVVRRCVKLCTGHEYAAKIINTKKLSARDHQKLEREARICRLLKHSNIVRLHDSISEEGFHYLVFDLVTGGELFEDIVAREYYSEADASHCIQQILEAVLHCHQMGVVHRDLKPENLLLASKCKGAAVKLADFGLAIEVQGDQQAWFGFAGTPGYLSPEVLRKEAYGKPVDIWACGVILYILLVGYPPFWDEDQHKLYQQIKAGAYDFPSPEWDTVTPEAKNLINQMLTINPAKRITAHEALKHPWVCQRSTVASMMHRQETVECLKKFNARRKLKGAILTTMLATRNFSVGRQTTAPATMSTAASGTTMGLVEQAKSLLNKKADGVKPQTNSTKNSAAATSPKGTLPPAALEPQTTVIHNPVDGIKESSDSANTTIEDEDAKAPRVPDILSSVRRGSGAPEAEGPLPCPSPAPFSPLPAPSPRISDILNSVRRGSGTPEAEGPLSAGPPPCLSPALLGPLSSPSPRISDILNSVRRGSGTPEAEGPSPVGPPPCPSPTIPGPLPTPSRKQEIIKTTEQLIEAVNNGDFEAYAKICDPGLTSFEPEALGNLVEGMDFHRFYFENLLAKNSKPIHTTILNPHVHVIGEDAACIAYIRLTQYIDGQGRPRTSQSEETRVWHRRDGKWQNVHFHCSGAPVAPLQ

[29] = target: 5'-AMP-activated protein kinase catalytic subunit alpha-2 (Homo sapiens) (UniProt P54646); assay: Activation of AMPK in human U937 cells assessed as increase in phosphorylated AMPK level at 1 to 10 uM after 1 hr by Western blot analysis; assay type: cell-based; conditions: U-937
Summary of the method: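 Cells at 5 × 10⁵/mL in growing medium, RPMI 1640 with 10% heat-inactivated FBS, 37 °C, 5% CO₂, exposed 1 h. Lysed by sonication in SDS sample buffer with protease inhibitors plus 1 mM orthovanadate and pyrophosphate, boiled 5 min. Immunoblot probed with rabbit polyclonal anti-phospho-AMPK (Thr172) 1:1000, HRP secondary, chemiluminescence. α-Tubulin reprobe as loading control. One of three independent experiments shown.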

[30] = target: Insulin receptor (Homo sapiens) (UniProt P06213); assay: Inhibition of INSR at 10 uM
U-937 [31] = assay: Cell cycle arrest in human U937 cells assessed as accumulation at S-phase at 15 uM after 24 hrs by propidium iodide staining-based flow cytometric analysis; assay type: functional; summary of the method: as §1

inhibition [1]: 6% | inhibition [2]: 14% | inhibition [4]: 71% | inhibition [5]: 6% | inhibition [7]: -2% | inhibition [10]: -1% | inhibition [12]: -1% | inhibition [13]: 2% | inhibition [14]: -8% | inhibition [15]: Active | inhibition [17]: inactive | inhibition [19]: inactive | inhibition [20]: -5% | inhibition [22]: 27% | inhibition [23]: Active | inhibition [26]: 16% | inhibition [27]: -5% | inhibition [28]: 60% | Activity [29]: Active | inhibition [30]: -2%
SMILES: NCCN1C(=O)S/C(=C\CCC2CCCCC2)C1=O
Activity (U-937 [3]): 64.3% | Activity (U-937 [6]): 7.7% | Activity (DU-145 [8]): 23% | Activity (U-937 [9]): 1.9% | Activity (DU-145 [11]): 3.2% | Activity (U-937 [16]): 14.2% | GI50 [18]: 1.4 µM | Activity (U-937 [21]): 3.8% | Activity (U-937 [24]): 23.6% | Activity (U-937 [25]): 23.8% | Activity (U-937 [31]): 31.4%
